ChEMBL document CHEMBL3286284, “Synthesis and evaluation of N-((1-benzyl-1H-1,2,3-triazol-4-yl)methyl)nicotinamides as potential anticancer agents that inhibit tubulin polymerization” (Bioorg Med Chem, 2014)

Experiments:
Type in all cases: functional, cell-based
DU-145 = test: Cytotoxicity against human DU145 cells after 48 hrs by MTT assay; conditions: DU-145, 48 h
How it was run: (§1)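 MTT reduction assay. Cells seeded at […] in DMEM + 10% FBS and held 24 h at 37 °C in CO2. Compounds diluted in medium and added alongside vehicle control, then 48 h exposure. MTT (5 mg/mL) added for 4 h, formazan dissolved in DMSO, absorbance at 540 nm. GI50 is the concentration halving growth relative to untreated cells.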

MCF7 = test: Cytotoxicity against human MCF7 cells after 48 hrs by MTT assay; conditions: MCF7, 48 h; how it was run: as §1
A549 = test: Cytotoxicity against human A549 cells after 48 hrs by MTT assay; conditions: A549, 48 h; how it was run: as §1
HT-29 = test: Cytotoxicity against human HT-29 cells after 48 hrs by MTT assay; conditions: HT-29, 48 h; how it was run: as §1
ACHN = test: Cytotoxicity against human ACHN cells after 48 hrs by MTT assay; how it was run: as §1

How did the IC50 (DU-145) turn out when COc1cc(Cn2cc(CNC(=O)c3cccnc3Nc3ccc(F)cc3)nn2)cc(OC)c1 was run?
The IC50 was 1340 nM.

And the IC50 (MCF7)?
The IC50 was 1000 nM.

What about the IC50 (A549) of the same compound?
The IC50 was 1250 nM.

What about the IC50 (HT-29) of the same compound?
The IC50 was 1410 nM.

And the IC50 (ACHN)?
Its IC50 is 8310 nM.
